Values after ≈ are worked out from the molar mass of the structure shown. *1 amine or outer side, *2 acyl side, *3 side chain or, on linkers, in order; H or OH if unused. Where a SMILES comes first, the peptide text is derived from it. Bridges are numbered along the chain shown (N, C = ends). [ ]: non-standard residue; d: D form. The star is where a group is joined. pTerphenylCO(4''-OnC5H11) = CCCCCOc1ccc(-c2ccc(-c3ccc(C(=O)*)cc3)cc2)cc1; Orn(4R-OH,5R-OH) = O=C([C@H](C[C@@H](O)[C@@H](O)N[*:3])N[*:1])[*:2]; hTyr(3S-OH,4S-OH) = N[C@H](C(=O)O)[C@H](O)[C@@H](O)c1ccc(O)cc1; Pro(3S-OH,4S-Me) = C[C@H]1CN[C@H](C(=O)O)[C@H]1O; Hyp = O=C(O)[C@@H]1C[C@@H](O)CN1
Legend:
[1] = tested on: Mus musculus; test: Protein binding in Candida albicans infected neutropenic ICR Swiss mouse at 80 mg/kg, ip; assay type: ADME, organism-based; design: dose 80 mg/kg, route intraperitoneal; settings: in vivo
[2] = Ratio of AUC (0 to 24 hrs) in Candida albicans infected neutropenic ICR Swiss mouse to MIC for Candida albicans at static dose after 24 hrs; assay type: functional
How it was run: (§1)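 Neutropenic mice were infected iv and treated 2 h later. Four to six ip dose levels (0.078–160 mg/kg) were given every 24 h for 4 days, 3 mice per regimen. Kidney CFU were counted at 96 h. A sigmoid dose-effect model gave the static and 1-log-kill doses relative to burden at therapy start.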

[3] = Ratio of AUC (0 to 24 hrs) in Candida glabrata infected neutropenic ICR Swiss mouse to MIC for Candida glabrata at static dose after 24 hrs; assay type: functional; how it was run: as §1
[4] = Ratio of AUC (0 to 24 hrs) in Candida parapsilosis infected neutropenic ICR Swiss mouse to MIC for Candida parapsilosis at static dose after 24 hrs; assay type: functional; how it was run: as §1
[5] = Ratio of fAUC (0 to 24 hrs) in Candida albicans infected neutropenic ICR Swiss mouse to MIC for Candida albicans at static dose after 24 hrs; assay type: functional
[6] = Ratio of fAUC (0 to 24 hrs) in Candida parapsilosis infected neutropenic ICR Swiss mouse to MIC for Candida parapsilosis at static dose after 24 hrs; assay type: functional
[7] = Ratio of AUC (0 to 24 hrs) in Candida glabrata infected neutropenic ICR Swiss mouse to MIC for Candida glabrata at 1 log kill dose after 24 hrs; assay type: functional; how it was run: as §1
[8] = Ratio of fAUC (0 to 24 hrs) in Candida albicans infected neutropenic ICR Swiss mouse to MIC for Candida albicans at 1 log kill dose after 24 hrs; assay type: functional
[9] = Ratio of fAUC (0 to 24 hrs) in Candida glabrata infected neutropenic ICR Swiss mouse to MIC for Candida glabrata at 1 log kill dose after 24 hrs; assay type: functional
[10] = Ratio of fAUC (0 to 24 hrs) in Candida parapsilosis infected neutropenic ICR Swiss mouse to MIC for Candida parapsilosis at 1 log kill dose after 24 hrs; assay type: functional
[11] = tested on: Nakaseomyces glabratus; test: Fungistatic activity against Candida glabrata infected in neutropenic ICR Swiss mouse after 24 hrs; assay type: functional
How it was run: (§2)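 Female ICR Swiss mice, neutropenic via cyclophosphamide s.c. (150 mg/kg day −4, 100 mg/kg day −1 and day +2), infected by tail-vein injection of clinical isolates 2 h before therapy. Intraperitoneal dosing every 24 h for 4 days, 4–6 dose levels from 0.078 to 160 mg/kg, 3 mice per regimen. Kidney CFU counted at 96 h. Sigmoid dose-effect fit gives static dose and 1 log kill dose relative to burden at start of therapy.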

[12] = tested on: Candida parapsilosis; test: Antifungal activity against Candida parapsilosis infected in ICR Swiss mouse assessed log reduction in bacterial count […]; assay type: functional; how it was run: as §2
[13] = tested on: Candida albicans; test: Antifungal activity against Candida albicans infected in ICR Swiss mouse; assay type: functional; how it was run: as §2
[14] = tested on: Candida parapsilosis; test: Antifungal activity against Candida parapsilosis infected in ICR Swiss mouse; assay type: functional; how it was run: as §2
[15] = tested on: Candida albicans; test: Antifungal activity against Candida albicans 98-17 after 24 hrs; assay type: functional; settings: 98-17, 24 h
How it was run: (§3)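 MICs by CLSI M27-A3 broth dilution in RPMI 1640, inoculum 0.5 × 10³ to 2.5 × 10³ cells/ml, 35°C. Read visually at 24 h as the lowest concentration giving ≥50% growth reduction versus control. Run on three occasions in duplicate and reported as the mean. C. krusei ATCC 6258 and C. parapsilosis ATCC 22019 served as QC strains.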

[16] = tested on: Candida albicans; test: Antifungal activity against Candida albicans 580 after 24 hrs; assay type: functional; settings: Candida albicans, 580, 24 h
How it was run: (§4)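 Broth microdilution per CLSI M27-A3 in RPMI 1640; inoculum 0.5 × 10³ to 2.5 × 10³ cells/ml, 35°C. […] Three separate occasions in duplicate, mean reported; C. krusei ATCC 6258 and C. parapsilosis ATCC 22019 as daily QC.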

[17] = tested on: Candida albicans; test: Antifungal activity against Candida albicans K1 after 24 hrs; assay type: functional; settings: K1, 24 h; how it was run: as §4
[18] = tested on: Candida albicans; test: Antifungal activity against Candida albicans 570 after 24 hrs; assay type: functional; settings: Candida albicans, 570, 24 h; how it was run: as §3
[19] = tested on: Nakaseomyces glabratus; test: Antifungal activity against Candida glabrata 513 after 24 hrs; assay type: functional; settings: Nakaseomyces glabratus, 513, 24 h; how it was run: as §4
[20] = tested on: Nakaseomyces glabratus; test: Antifungal activity against Candida glabrata 33609 after 24 hrs; assay type: functional; settings: Nakaseomyces glabratus, 33609, 24 h; how it was run: as §4
[21] = tested on: Nakaseomyces glabratus; test: Antifungal activity against Candida glabrata 33616 after 24 hrs; assay type: functional; settings: Nakaseomyces glabratus, 33616, 24 h; how it was run: as §3
[22] = tested on: Nakaseomyces glabratus; test: Antifungal activity against Candida glabrata 35315 after 24 hrs; assay type: functional; settings: Nakaseomyces glabratus, 35315, 24 h; how it was run: as §3
[23] = tested on: Nakaseomyces glabratus; test: Antifungal activity against Candida glabrata 34341 after 24 hrs; assay type: functional; settings: Nakaseomyces glabratus, 34341, 24 h; how it was run: as §3
[24] = tested on: Candida metapsilosis; test: Antifungal activity against Candida metapsilosis 20463.02 after 24 hrs; assay type: functional; settings: Lodderomyces metapsilosis, 20463.02, 24 h; how it was run: as §3
[25] = tested on: Candida parapsilosis; test: Antifungal activity against Candida parapsilosis 20450.096 after 24 hrs; assay type: functional; settings: Lodderomyces parapsilosis, 20450.096, 24 h; how it was run: as §3
[26] = tested on: Candida parapsilosis; test: Antifungal activity against Candida parapsilosis 20477.078 after 24 hrs; assay type: functional; settings: Lodderomyces parapsilosis, 20477.078, 24 h; how it was run: as §3
[27] = tested on: Candida parapsilosis; test: Antifungal activity against Candida parapsilosis 20385.079 after 24 hrs; assay type: functional; settings: Lodderomyces parapsilosis, 20385.079, 24 h; how it was run: as §3
[28] = tested on: Candida parapsilosis; test: Antifungal activity against Candida parapsilosis 20477.048 after 24 hrs; assay type: functional; settings: Lodderomyces parapsilosis, 20477.048, 24 h; how it was run: as §3
[29] = tested on: Candida parapsilosis; test: Antifungal activity against Candida parapsilosis 20562.03 after 24 hrs; assay type: functional; settings: Lodderomyces parapsilosis, 20562.03, 24 h; how it was run: as §3
[30] = tested on: Candida parapsilosis; test: Antifungal activity against Candida parapsilosis 20553.009 after 24 hrs; assay type: functional; settings: Lodderomyces parapsilosis, 20553.009, 24 h; how it was run: as §3
[31] = tested on: Candida parapsilosis; test: Antifungal activity against Candida parapsilosis 20489.085 after 24 hrs; assay type: functional; settings: Lodderomyces parapsilosis, 20489.085, 24 h; how it was run: as §4
[32] = tested on: Candida parapsilosis; test: Antifungal activity against Candida parapsilosis 20511.092 after 24 hrs; assay type: functional; settings: Lodderomyces parapsilosis, 20511.092, 24 h; how it was run: as §3
[33] = tested on: Candida orthopsilosis; test: Antifungal activity against Candida orthopsilosis 20577.055 after 24 hrs; assay type: functional; settings: Lodderomyces orthopsilosis, 20577.055, 24 h; how it was run: as §3
[34] = tested on: Candida parapsilosis; test: Antifungal activity against Candida parapsilosis 20519.069 after 24 hrs; assay type: functional; settings: Lodderomyces parapsilosis, 20519.069, 24 h; how it was run: as §3
[35] = AUC (0 to 24 hrs) in Candida albicans infected neutropenic ICR Swiss mouse at 80 mg/kg, ip; assay type: ADME, organism-based; design: time < 24 hr, dose 80 mg/kg, route intraperitoneal; settings: plasma
How it was run: (§5)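 Neutropenic female ICR Swiss mice (cyclophosphamide sc at 150 mg/kg on day −4, 100 mg/kg on day −1 and day +2) infected iv via tail vein with Candida; single ip doses of 5, 20 or 80 mg/kg. Serum drawn from 3 mice per time point at eight time points and assayed by microbiologic assay (C. albicans K1) or […]. Noncompartmental analysis; AUC by trapezoidal rule.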

[36] = AUC (0 to 24 hrs) in Candida albicans infected neutropenic ICR Swiss mouse at 20 mg/kg, ip; assay type: ADME, organism-based; design: time < 24 hr, dose 20 mg/kg, route intraperitoneal; settings: plasma; how it was run: as §5

Work on CCCCCOc1ccc(-c2ccc(-c3ccc(C(=O)N[C@H]4C[C@@H](O)[C@@H](O)NC(=O)[C@@H]5[C@@H](O)[C@@H](C)CN5C(=O)[C@H]([C@@H](C)O)NC(=O)[C@H]([C@H](O)[C@@H](O)c5ccc(O)cc5)NC(=O)[C@@H]5C[C@@H](O)CN5C(=O)[C@H]([C@@H](C)O)NC4=O)cc3)cc2)cc1 [ANIDULAFUNGIN] ({pTerphenylCO(4''-OnC5H11)}-[Orn(4R-OH,5R-OH)]T[Hyp][hTyr(3S-OH,4S-OH)]T[Pro(3S-OH,4S-Me)]; lactam 1-C) yielded an Activity [1] of 99%, a Ratio [2] of 2782 and a Ratio [3] of 1366. It also gave a Ratio [4] of 1154, a Ratio [5] of 27.8 and a Ratio [6] of 11.5. For the same compound, the Ratio [7] was 3188, the Ratio [8] was 91 and the Ratio [9] was 32. For the same compound, the Ratio [10] was 22, the Activity [11] was 21.1 mg/kg and the Activity [12] was 47 mg/kg. It also gave an Emax [13] of 6.9 log10 CFU/kidneys, an ED50 ([13]; Candida albicans) of 26.1 mg/kg and an Emax [14] of 5.8 log10 CFU/kidneys. For the same compound, the ED50 ([14]; Lodderomyces parapsilosis) was 7.2 mg/kg, the MIC [15] was 0.03 µg/mL (≈ 0.0263 µM) and the MIC [16] was 0.015 µg/mL (≈ 0.0132 µM). The MIC [17] was 0.015 µg/mL (≈ 0.0132 µM), the MIC [18] was 0.03 µg/mL (≈ 0.0263 µM) and the MIC [19] was 0.06 µg/mL (≈ 0.0526 µM). It also gave an MIC [20] of 0.03 µg/mL (≈ 0.0263 µM), an MIC [21] of 1 µg/mL (≈ 0.877 µM) and an MIC [22] of 0.25 µg/mL (≈ 0.219 µM). For the same compound, the MIC [23] was 0.12 µg/mL (≈ 0.105 µM), the MIC [24] was 0.25 µg/mL (≈ 0.219 µM) and the MIC [25] was 1 µg/mL (≈ 0.877 µM). The MIC [26] was 2 µg/mL (≈ 1.75 µM), the MIC [27] was 1 µg/mL (≈ 0.877 µM) and the MIC [28] was 2 µg/mL (≈ 1.75 µM). For the same compound, the MIC [29] was 1 µg/mL (≈ 0.877 µM), the MIC [30] was 2 µg/mL (≈ 1.75 µM) and the MIC [31] was 1 µg/mL (≈ 0.877 µM). For the same compound, the MIC [32] was 1 µg/mL (≈ 0.877 µM), the MIC [33] was 0.5 µg/mL (≈ 0.438 µM) and the MIC [34] was 4 µg/mL (≈ 3.51 µM). The AUC(0-t) at 24 h [35] was 1980 µg·h/mL and the AUC(0-t) at 24 h [36] was 382 µg·h/mL.
